Measured values from ChEMBL document CHEMBL1687785, “ampG gene of Pseudomonas aeruginosa and its role in β-lactamase expression” (2010).

Tests used:
[1] = target: Beta-lactamase (Pseudomonas aeruginosa (strain ATCC 15692 / PAO1 / 1C / PRS 101 / LMG12228)) (UniProt P24735); assay: Activity of ampG deficient Pseudomonas aeruginosa PAK AmpC at 50 ug/ml assessed as nitrocefin substrate hydrolysis per mg of protein after 2 hrs by UV spectrophotometry
Summary of the method: (§1)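 P. aeruginosa cells induced 2 h with […] cefoxitin. Crude sonicated extracts assayed by UV spectrophotometry with 100 μM nitrocefin substrate. Specific activity is nmol nitrocefin hydrolyzed per min per mg protein at 30°C, with protein by BCA against BSA standard. Triplicate inductions, averaged.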

[2] = target: Beta-lactamase (Pseudomonas aeruginosa (strain ATCC 15692 / PAO1 / 1C / PRS 101 / LMG12228)) (UniProt P24735); assay: Activity of ampG deficient Pseudomonas aeruginosa PAK AmpC harboring pZY0908 conferring resistance to gentamycin at 50 ug/ml assessed as nitrocefin substrate hydrolysis per mg of protein after 2 hrs by UV spectrophotometry; summary of the method: as §1
[3] = target: Beta-lactamase (Pseudomonas aeruginosa (strain ATCC 15692 / PAO1 / 1C / PRS 101 / LMG12228)) (UniProt P24735); assay: Activity of ampG deficient Pseudomonas aeruginosa PAO1 AmpC at 50 ug/ml assessed as nitrocefin substrate hydrolysis per mg of protein after 2 hrs by UV spectrophotometry; summary of the method: as §1
[4] = target: Beta-lactamase (Pseudomonas aeruginosa (strain ATCC 15692 / PAO1 / 1C / PRS 101 / LMG12228)) (UniProt P24735); assay: Activity of ampD, […], ampDh2 deficient Pseudomonas aeruginosa PAO1 AmpC at 50 ug/ml assessed as nitrocefin substrate hydrolysis per mg of protein after 2 hrs by UV spectrophotometry; summary of the method: as §1
[5] = target: Beta-lactamase (Pseudomonas aeruginosa (strain ATCC 15692 / PAO1 / 1C / PRS 101 / LMG12228)) (UniProt P24735); assay: Activity of Pseudomonas aeruginosa PAO1 AmpC at 50 ug/ml assessed as nitrocefin substrate hydrolysis per mg of protein after 2 hrs by UV spectrophotometry; summary of the method: as §1
[6] = target: Beta-lactamase (Pseudomonas aeruginosa (strain ATCC 15692 / PAO1 / 1C / PRS 101 / LMG12228)) (UniProt P24735); assay: Activity of Pseudomonas aeruginosa PAK AmpC at 50 ug/ml assessed as nitrocefin substrate hydrolysis per mg of protein after 2 hrs by UV spectrophotometry; summary of the method: as §1
[7] = target: Beta-lactamase (Pseudomonas aeruginosa (strain ATCC 15692 / PAO1 / 1C / PRS 101 / LMG12228)) (UniProt P24735); assay: Activity of ampG deficient Pseudomonas aeruginosa PAK AmpC harboring pZY0901 conferring resistance to gentamycin at 50 ug/ml assessed as nitrocefin substrate hydrolysis per mg of protein after 2 hrs by UV spectrophotometry; summary of the method: as §1
[8] = target: Beta-lactamase (Pseudomonas aeruginosa (strain ATCC 15692 / PAO1 / 1C / PRS 101 / LMG12228)) (UniProt P24735); assay: Activity of ampD, ampDh2, ampDh3 and ampG deficient Pseudomonas aeruginosa PAO1 AmpC at 50 ug/ml assessed as nitrocefin substrate hydrolysis per mg of protein after 2 hrs by UV spectrophotometry; summary of the method: as §1
[9] = target: Beta-lactamase (Pseudomonas aeruginosa (strain ATCC 15692 / PAO1 / 1C / PRS 101 / LMG12228)) (UniProt P24735); assay: Activity of ampD, ampDh2, ampDh3 and ampG deficient Pseudomonas aeruginosa PAO1 AmpC harboring pZY0901 conferring resistance to gentamycin at 50 ug/ml assessed as nitrocefin substrate hydrolysis per mg of protein after 2 hrs by UV spectrophotometry; summary of the method: as §1
[10] = target: Beta-lactamase (Pseudomonas aeruginosa (strain ATCC 15692 / PAO1 / 1C / PRS 101 / LMG12228)) (UniProt P24735); assay: Activity of Pseudomonas aeruginosa PAO1 AmpC assessed as nitrocefin hydrolyzed per mg of protein at 1 ug/ml by UV spectrophotometry
Summary of the method: (§2)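 P. aeruginosa cells induced 2 h with cefoxitin (1, 10 or 25 μg/ml; uninduced control). Crude extracts prepared by sonication. β-Lactamase measured by UV spectrophotometry with 100 μM nitrocefin as substrate. Specific activity given as nmol nitrocefin hydrolyzed per min per mg protein at 30°C, with protein by BCA against BSA standard. Triplicate inductions, averaged.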

[11] = target: Beta-lactamase (Pseudomonas aeruginosa (strain ATCC 15692 / PAO1 / 1C / PRS 101 / LMG12228)) (UniProt P24735); assay: Activity of Pseudomonas aeruginosa PAO1 AmpC assessed as nitrocefin hydrolyzed per mg of protein at 10 ug/ml by UV spectrophotometry; summary of the method: as §2
[12] = target: Beta-lactamase (Pseudomonas aeruginosa (strain ATCC 15692 / PAO1 / 1C / PRS 101 / LMG12228)) (UniProt P24735); assay: Activity of Pseudomonas aeruginosa PAO1 AmpC assessed as nitrocefin hydrolyzed per mg of protein at 25 ug/ml by UV spectrophotometry; summary of the method: as §2
[13] = target: Beta-lactamase (Pseudomonas aeruginosa (strain ATCC 15692 / PAO1 / 1C / PRS 101 / LMG12228)) (UniProt P24735); assay: Activity of Pseudomonas aeruginosa PAK AmpC assessed as nitrocefin hydrolyzed per mg of protein at 1 ug/ml by UV spectrophotometry; summary of the method: as §2
[14] = target: Beta-lactamase (Pseudomonas aeruginosa (strain ATCC 15692 / PAO1 / 1C / PRS 101 / LMG12228)) (UniProt P24735); assay: Activity of Pseudomonas aeruginosa PAK AmpC assessed as nitrocefin hydrolyzed per mg of protein at 10 ug/ml by UV spectrophotometry; summary of the method: as §2
[15] = target: Beta-lactamase (Pseudomonas aeruginosa (strain ATCC 15692 / PAO1 / 1C / PRS 101 / LMG12228)) (UniProt P24735); assay: Activity of Pseudomonas aeruginosa PAK AmpC assessed as nitrocefin hydrolyzed per mg of protein at 25 ug/ml by UV spectrophotometry; summary of the method: as §2
[16] = target: Beta-lactamase (Pseudomonas aeruginosa (strain ATCC 15692 / PAO1 / 1C / PRS 101 / LMG12228)) (UniProt P24735); assay: Activity of ampD, […], ampDh2 deficient Pseudomonas aeruginosa PAO1 AmpC assessed as nitrocefin hydrolyzed per mg of protein at 1 ug/ml by UV spectrophotometry; summary of the method: as §2
[17] = target: Beta-lactamase (Pseudomonas aeruginosa (strain ATCC 15692 / PAO1 / 1C / PRS 101 / LMG12228)) (UniProt P24735); assay: Activity of ampD, […], ampDh2 deficient Pseudomonas aeruginosa PAO1 AmpC assessed as nitrocefin hydrolyzed per mg of protein at 10 ug/ml by UV spectrophotometry; summary of the method: as §2
[18] = target: Beta-lactamase (Pseudomonas aeruginosa (strain ATCC 15692 / PAO1 / 1C / PRS 101 / LMG12228)) (UniProt P24735); assay: Activity of ampD, […], ampDh2 deficient Pseudomonas aeruginosa PAO1 AmpC assessed as nitrocefin hydrolyzed per mg of protein at 25 ug/ml by UV spectrophotometry; summary of the method: as §2
[19] = target: Beta-lactamase (Pseudomonas aeruginosa (strain ATCC 15692 / PAO1 / 1C / PRS 101 / LMG12228)) (UniProt P24735); assay: Activity of ampG deficient Pseudomonas aeruginosa PAO1 AmpC assessed as nitrocefin hydrolyzed per mg of protein at 1 ug/ml by UV spectrophotometry; summary of the method: as §2
[20] = target: Beta-lactamase (Pseudomonas aeruginosa (strain ATCC 15692 / PAO1 / 1C / PRS 101 / LMG12228)) (UniProt P24735); assay: Activity of ampG deficient Pseudomonas aeruginosa PAO1 AmpC assessed as nitrocefin hydrolyzed per mg of protein at 10 ug/ml by UV spectrophotometry; summary of the method: as §2
[21] = target: Beta-lactamase (Pseudomonas aeruginosa (strain ATCC 15692 / PAO1 / 1C / PRS 101 / LMG12228)) (UniProt P24735); assay: Activity of ampG deficient Pseudomonas aeruginosa PAO1 AmpC assessed as nitrocefin hydrolyzed per mg of protein at 25 ug/ml by UV spectrophotometry; summary of the method: as §2
[22] = target: Beta-lactamase (Pseudomonas aeruginosa (strain ATCC 15692 / PAO1 / 1C / PRS 101 / LMG12228)) (UniProt P24735); assay: Activity of ampD, […], ampDh2 and ampG deficient Pseudomonas aeruginosa PAO1 AmpC assessed as nitrocefin hydrolyzed per mg of protein at 25 ug/ml by UV spectrophotometry; summary of the method: as §2
[23] = target: Beta-lactamase (Pseudomonas aeruginosa (strain ATCC 15692 / PAO1 / 1C / PRS 101 / LMG12228)) (UniProt P24735); assay: Activity of ampD, […], ampDh2 and ampG deficient Pseudomonas aeruginosa PAO1 AmpC assessed as nitrocefin hydrolyzed per mg of protein at 10 ug/ml by UV spectrophotometry; summary of the method: as §2
[24] = target: Beta-lactamase (Pseudomonas aeruginosa (strain ATCC 15692 / PAO1 / 1C / PRS 101 / LMG12228)) (UniProt P24735); assay: Activity of ampD, […], ampDh2 and ampG deficient Pseudomonas aeruginosa PAO1 AmpC assessed as nitrocefin hydrolyzed per mg of protein at 1 ug/ml by UV spectrophotometry; summary of the method: as §2
[25] = target: Beta-lactamase (Pseudomonas aeruginosa (strain ATCC 15692 / PAO1 / 1C / PRS 101 / LMG12228)) (UniProt P24735); assay: Activity of ampG deficient Pseudomonas aeruginosa PAK AmpC assessed as nitrocefin hydrolyzed per mg of protein at 25 ug/ml by UV spectrophotometry; summary of the method: as §2
[26] = target: Beta-lactamase (Pseudomonas aeruginosa (strain ATCC 15692 / PAO1 / 1C / PRS 101 / LMG12228)) (UniProt P24735); assay: Activity of ampG deficient Pseudomonas aeruginosa PAK AmpC assessed as nitrocefin hydrolyzed per mg of protein at 10 ug/ml by UV spectrophotometry; summary of the method: as §2
[27] = target: Beta-lactamase (Pseudomonas aeruginosa (strain ATCC 15692 / PAO1 / 1C / PRS 101 / LMG12228)) (UniProt P24735); assay: Activity of ampG deficient Pseudomonas aeruginosa PAK AmpC assessed as nitrocefin hydrolyzed per mg of protein at 1 ug/ml by UV spectrophotometry; summary of the method: as §2
[28] = target: Beta-lactamase AmpC (Enterobacter cloacae) (UniProt P05364); assay: Activity of kanamycin resistant Escherichia coli SNO301-1 AmpC harboring pEC1C carrying ampC, ampR from Enterobacter cloacae at 50 ug/ml assessed as nitrocefin substrate hydrolysis per mg of protein after 2 hrs by UV spectrophotometry
[29] = target: Beta-lactamase AmpC (Enterobacter cloacae) (UniProt P05364); assay: Activity of gentamycin resistant Escherichia coli SNO301-1 AmpC harboring pEC1C carrying ampC, ampR from Enterobacter cloacae at 50 ug/ml assessed as nitrocefin substrate hydrolysis per mg of protein after 2 hrs by UV spectrophotometry
[30] = target: Beta-lactamase AmpC (Enterobacter cloacae) (UniProt P05364); assay: Activity of tetracycline resistant Escherichia coli SNO301-1 AmpC harboring pEC1C carrying ampC, ampR from Enterobacter cloacae at 50 ug/ml assessed as nitrocefin substrate hydrolysis per mg of protein after 2 hrs by UV spectrophotometry

Beta-lactamase AmpC (Enterobacter cloacae), sequence (P05364 whole entry, looked up): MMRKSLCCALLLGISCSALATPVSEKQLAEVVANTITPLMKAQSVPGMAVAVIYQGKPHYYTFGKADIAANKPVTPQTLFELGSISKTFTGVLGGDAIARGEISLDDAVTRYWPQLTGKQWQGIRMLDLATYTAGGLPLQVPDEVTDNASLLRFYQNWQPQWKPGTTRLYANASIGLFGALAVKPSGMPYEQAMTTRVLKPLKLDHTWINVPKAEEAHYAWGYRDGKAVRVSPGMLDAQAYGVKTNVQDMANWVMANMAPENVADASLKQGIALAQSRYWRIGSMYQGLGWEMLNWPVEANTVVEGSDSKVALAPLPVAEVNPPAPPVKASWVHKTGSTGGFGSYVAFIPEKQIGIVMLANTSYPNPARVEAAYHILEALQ
Beta-lactamase (Pseudomonas aeruginosa (strain ATCC 15692 / PAO1 / 1C / PRS 101 / LMG12228)), sequence (P24735 27-397 limits assumed): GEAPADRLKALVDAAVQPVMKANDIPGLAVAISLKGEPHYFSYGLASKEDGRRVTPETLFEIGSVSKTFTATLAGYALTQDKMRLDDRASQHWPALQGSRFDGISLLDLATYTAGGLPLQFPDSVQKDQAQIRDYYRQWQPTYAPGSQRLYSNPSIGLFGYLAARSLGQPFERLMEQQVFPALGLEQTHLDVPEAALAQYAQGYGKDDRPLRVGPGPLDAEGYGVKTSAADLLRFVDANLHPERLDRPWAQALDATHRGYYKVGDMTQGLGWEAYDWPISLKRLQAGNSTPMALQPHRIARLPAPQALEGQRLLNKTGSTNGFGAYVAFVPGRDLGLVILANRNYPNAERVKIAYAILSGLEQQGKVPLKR

For CO[C@@]1(NC(=O)Cc2cccs2)C(=O)N2C(C(=O)O)=C(COC(N)=O)CS[C@@H]21, the Activity [1] was 0 nmol/min, the Activity [2] was 1300 nmol/min and the Activity [3] was 0 nmol/min. The Activity [4] was 3440 nmol/min, the Activity [5] was 879 nmol/min and the Activity [6] was 1220 nmol/min. It also gave an Activity [7] of 2570 nmol/min, an Activity [8] of 0 nmol/min and an Activity [9] of 8130 nmol/min. The Activity [10] was 36 nmol/min, the Activity [11] was 165 nmol/min and the Activity [12] was 372 nmol/min. It also gave an Activity [13] of 152 nmol/min, an Activity [14] of 747 nmol/min and an Activity [15] of 1070 nmol/min. For the same compound, the Activity [16] was 2980 nmol/min, the Activity [17] was 3010 nmol/min and the Activity [18] was 3020 nmol/min. It also gave an Activity [19] of 3 nmol/min, an Activity [20] of 10 nmol/min and an Activity [21] of 0 nmol/min. For the same compound, the Activity [22] was 0 nmol/min, the Activity [23] was 8 nmol/min and the Activity [24] was 4 nmol/min. For the same compound, the Activity [25] was 0 nmol/min, the Activity [26] was 5 nmol/min and the Activity [27] was 2 nmol/min. It also gave an Activity [28] of 3600 nmol/min, an Activity [29] of 3250 nmol/min and an Activity [30] of 38 nmol/min.
